In ChEMBL document CHEMBL3102692 (Bioorg Med Chem Lett, 2014):
Activity calls are given as the source filed them. No cut-off for these calls is given here.

What was measured:
[1] = target: T1, Beta-secretase 1 (Homo sapiens, UniProt P56817); assay: Inhibition of recombinant BACE1 (unknown origin) at 0.67 mM
[2] = target: T1, Beta-secretase 1; assay: Inhibition of recombinant BACE1 (unknown origin) at 1.3 mM
In short: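 Recombinant BACE1 was incubated with a synthetic dodecapeptide substrate carrying the Swedish-type BACE1 cleavage sequence, in 40 mM AcONa buffer (pH 4.0) with 10% glycerol, 10 mM DTT and 4 M NaCl. The reaction mixture was analysed by reversed-phase C18 HPLC using a 10–40% MeCN gradient over 30 min in aq 0.1% TFA. Inhibition was read from the decrease of the substrate.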

[3] = target: T1, Beta-secretase 1; assay: Inhibition of recombinant BACE1 (unknown origin)
[4] = target: T1, Beta-secretase 1; assay: Non-competitive inhibition of recombinant BACE1 (unknown origin) by Lineweaver-Burk plot analysis

T1 sequence (P56817 whole entry): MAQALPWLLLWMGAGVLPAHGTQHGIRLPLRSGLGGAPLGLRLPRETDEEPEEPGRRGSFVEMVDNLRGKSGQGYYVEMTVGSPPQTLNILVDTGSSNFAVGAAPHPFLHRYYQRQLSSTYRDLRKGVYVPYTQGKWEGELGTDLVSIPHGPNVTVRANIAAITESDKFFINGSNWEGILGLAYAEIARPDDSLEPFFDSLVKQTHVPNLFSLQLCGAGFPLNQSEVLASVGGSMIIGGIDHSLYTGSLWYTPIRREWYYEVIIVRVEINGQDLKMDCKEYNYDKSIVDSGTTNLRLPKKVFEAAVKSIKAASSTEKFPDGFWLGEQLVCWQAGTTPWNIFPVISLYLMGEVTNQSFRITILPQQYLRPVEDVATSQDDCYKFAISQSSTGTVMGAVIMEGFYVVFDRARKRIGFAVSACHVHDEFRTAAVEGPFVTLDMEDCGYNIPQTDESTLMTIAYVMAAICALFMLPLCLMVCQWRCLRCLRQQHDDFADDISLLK

Row | Structure (SMILES) | inhibition [1] [%] | also measured
1 | COCCOCOc1ccc(/C=C/C(=O)/C=C(O)/C=C/c2ccc(OCOCCOC)c(OC)c2)cc1OC | – | inhibition [2]: 19%
2 | N#Cc1cccc(/C=C/C(O)=C/C(=O)/C=C/c2ccc(O)c(O)c2)c1 | 21 | –
3 | COc1cc(CCC(=O)CC(O)CCc2ccc(O)c(OC)c2)ccc1O (stereo unspecified) | – | inhibition [2]: 7%
4 | COCCOCOc1ccc(/C=C/C(=O)/C=C(O)/C=C/c2ccc(O)c(OC)c2)cc1OC | – | inhibition [2]: 17%
5 | COc1ccc(CCC(O)C(C(C)C)C(O)CCc2ccc(OC)c(OC)c2)cc1OC (stereo unspecified) | 9 | –
6 | O=C(/C=C(O)/C=C/c1cccc(O)c1)/C=C/c1cccc(O)c1 | 33 | –
7 | COCCOCOc1ccc(CCC(=O)/C=C(\O)CCc2ccc(OCOCCOC)c(OC)c2)cc1OC | – | inhibition [2]: 17%
8 | COc1cc(CCC(=O)/C=C(\O)CCc2ccc(O)c(OC)c2)ccc1O | – | inhibition [2]: 7%
9 | COc1cc(/C=C/C(O)=C/C(=O)/C=C/c2ccc(O[Si](C)(C)C(C)(C)C)c(OC)c2)ccc1O | – | inhibition [2]: 22%
10 | O=C(/C=C(O)/C=C/c1ccc(O)c(O)c1)/C=C/c1ccc(O)c(O)c1 | 25 | IC50 [3]: 2200 µM
11 | COCCOCOC(=C\C(=O)/C=C/c1ccc(OCOCCOC)c(OC)c1)/C=C/c1ccc(OCOCCOC)c(OC)c1 | – | inhibition [2]: 36%
12 | COCOc1ccc(/C=C/C(=O)/C=C(O)/C=C/c2ccc(OCOC)c(OC)c2)cc1OC | 7 | –
13 | COCCOCOc1ccc(CCC(=O)CC(O)CCc2ccc(OCOCCOC)c(OC)c2)cc1OC (stereo unspecified) | – | inhibition [2]: 15%
14 | O=C(/C=C(O)/C=C/c1cccc([N+](=O)[O-])c1)/C=C/c1ccc(O)c(O)c1 | 18 | IC50 [3]: 1800 µM
15 | COc1cc(/C=C/C(=O)/C=C(O)/C=C/c2ccc(Br)cc2)ccc1O | 5 | –
16 | COc1ccc(CCC(=O)C(C(C)C)C(O)CCc2ccc(OC)c(OC)c2)cc1OC (stereo unspecified) | 1 | –

The next lines start with results.

Row | inhibition [1] [%] | Structure (SMILES) | also measured
17 | 4 | COc1ccc(/C=C/C(=O)/C(=C(O)/C=C/c2ccc(OC)c(OC)c2)C(C)C)cc1OC | –
18 | 21 | O=C(/C=C(O)/C=C/c1cccnc1)/C=C/c1ccc(O)c(O)c1 | –
19 | 18 | O=C(/C=C(O)/C=C/c1ccc(O)cc1)/C=C/c1ccc(O)c(O)c1 | –
20 | 6 | COc1cc(/C=C/C(=O)/C(=C(O)/C=C/c2ccc(O)c(OC)c2)C(C)C)ccc1O | –
21 | 30 | O=C(/C=C(O)/C=C/c1ccc[nH]1)/C=C/c1ccc(O)c(O)c1 | –
22 | 0 | COc1ccc(/C=C/C(=O)/C=C(O)/C=C/c2ccc(OC)c(OC)c2)cc1OC | –
23 | 71 | O=C(/C=C(O)/C=C/c1c[nH]c2ccccc12)/C=C/c1ccc(O)c(O)c1 | IC50 [3]: 450 µM
24 | 100 | O=C(/C=C(O)/C=C/c1ccccc1O)/C=C/c1ccc(O)c(O)c1 | inhibition [4]: Active; IC50 [3]: 250 µM
25 | 26 | O=C(/C=C(O)/C=C/c1ccccc1)/C=C/c1ccc(O)c(O)c1 | –
26 | 35 | COc1cc(/C=C/C(O)=C/C(=O)/C=C/c2ccc(O)cc2)ccc1O [DEMETHOXYCURCUMIN] | IC50 [3]: 1600 µM
27 | 5 | COc1ccc(CCCC(C(=O)CCc2ccc(OC)c(OC)c2)C(C)C)cc1OC (stereo unspecified) | –
28 | 47 | COc1ccccc1/C=C/C(O)=C/C(=O)/C=C/c1ccc(O)c(O)c1 | IC50 [3]: 1400 µM
29 | 1 | O=C(/C=C(O)/C=C/c1ccccc1)/C=C/c1ccccc1 | –
